Source: ChEMBL document CHEMBL1121519, “Basic antiinflammatory compounds. N,N',N''-Trisubstituted guanidines” (J Med Chem, 1980)

Key:
[1] = Lethal dose in mice(peroral administration); format: toxicity, organism-based; conditions: mouse, in vivo, po
Summary of the method: (§1)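 Median lethal dose found after oral dosing of mice, four mice per dose level, and calculated by the Litchfield–Wilcoxon method.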

[2] = Lethal dose in mice determined by Litchfield and Wilcoxon methods after peroral administration.; format: toxicity, organism-based; conditions: mouse, in vivo, po; summary of the method: as §1
[3] = Inhibitory concentration against PG synthetase; format: functional
[4] = target: Cyclooxygenase (Bos taurus) (UniProt O62664+O62698); test: Inhibition of prostaglandin synthetase in bovine seminal vesicle microsomes using Beckman liquid scintillation counter at 10 e-5 M; conditions: Microsome
[5] = tested on: Rattus norvegicus; test: Effective dose against carrageenan edema(peroral administration); format: functional; conditions: po
Summary of the method: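 Sprague-Dawley rats fasted 18 h, dosed orally in 0.5% carboxymethylcellulose suspension 1 h before 0.1 mL of 1% carrageenan into right hind paw plantar tissue. Paw swelling in treated versus control rats measured 3 h post-carrageenan by mercury-displacement plethysmometry; ED50 given in mg/kg po.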

[6] = tested on: Rattus norvegicus; test: Effective dose against gastroulcerogenic activity (peroral administration); format: functional; conditions: po
Summary of the method: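 Groups of six Sprague-Dawley rats given oral doses once daily for 3 days; inner stomach surface examined for lesions 24 h after last dose. ED50 is the dose giving macroscopically visible lesions in 50% of rats.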

[7] = tested on: Rattus norvegicus; test: Effective dose against nystatin edema(peroral administration); format: functional; conditions: po
[8] = tested on: Rattus norvegicus; test: Effective dose against analgesic activity (peroral administration); format: functional; conditions: po
[9] = Toxic score (3) was measured as lethal dose in orally administered mice; format: toxicity, organism-based; conditions: mouse, in vivo, po
Summary of the method: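 Score derived from mouse oral LD50 (Litchfield–Wilcoxon, four mice per dose), in mg/kg: >1000 = 3; 500-1000 = 2; <500 = 1.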

[10] = Lethal dose in rats(peroral administration); format: toxicity, organism-based; conditions: rat, in vivo, po
[11] = tested on: Rattus norvegicus; test: Minimum effective dose against adjuvant arthritis on administration); format: functional; conditions: read-out: MED
Summary of the method: (§2)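 Female Lewis rats given adjuvant arthritis by plantar M. butyricum in mineral oil. Oral daily dosing either from adjuvant day to day 28 (continuous), day 16 to day 28 (therapeutic), or day 5 pre- to day 5 postadjuvant (prophylactic). MED: lowest dose producing significant (p < 0.05) inhibition of noninjected paw swelling on day 28, by plethysmometry.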

[12] = tested on: Rattus norvegicus; test: Minimum effective dose against adjuvant arthritis on prophylactic dosing (peroral administration); format: functional; conditions: po, read-out: MED; summary of the method: as §2
[13] = tested on: Rattus norvegicus; test: Minimum effective dose against adjuvant arthritis on therapeutic dosing (peroral administration); format: functional; conditions: po, read-out: MED; summary of the method: as §2
[14] = species: Rattus norvegicus; test: Minimum effective dose is the lowest dose preventing any futher increase in body temperature; format: functional; conditions: read-out: MED
Summary of the method: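 Antipyretic test, oral dosing; MED defined as the lowest dose preventing any further increase of body temperature.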

[15] = species: Rattus norvegicus; test: Tested for inhibition in the rat paw injected with carrageenan.; format: functional; set-up: concentration or dose not given beside the values
[16] = species: Rattus norvegicus; test: Tested for inhibition in the rat paw not injected with […].; format: functional; set-up: concentration or dose not given beside the values
Summary of the method: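 Adjuvant-induced arthritis, female Lewis rats, six per group: M. butyricum in mineral oil (3 mg/mL, 0.1 mL) injected into right hind paw plantar tissue. Daily oral dosing from adjuvant day to day 28, 10 or 5 (mg/kg)/day according to mouse oral LD50 (≥1000 or <1000 mg/kg). Injected and noninjected paw swelling read by mercury-displacement plethysmometry on day 28.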

[17] = tested on: Rattus norvegicus; test: Percent inhibition of carrageenan paw edema in rat, administered orally at a dose of one tenth of oral lethal dose in mice; format: functional
Summary of the method: (§3)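 1 h later, 0.1 mL of 1% carrageenan was injected into the right hind-paw plantar tissue. Paw swelling was measured by mercury-displacement plethysmometry 3 h after carrageenan, compared with controls.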

[18] = tested on: Rattus norvegicus; test: Total score is the sum of scores obtained in the adjuvant arthritis, acute toxicity, carrageenan edema, and prostaglandin synthetase assay; format: functional
[19] = species: Rattus norvegicus; test: Average percent inhibition (arthritis score=3) of the swelling of both injected and non injected paw was measured; format: functional
Summary of the method: (§4)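 Adjuvant arthritis in inbred female Lewis rats, groups of six, acclimatized 2 weeks. Arthritis induced by injecting 0.1 mL M. butyricum in mineral oil (3 mg/mL) into right hind paw plantar tissue. Oral dosing daily from adjuvant day to day 28: 10 (mg/kg)/day if mouse oral LD50 ≥1000 mg/kg, else 5 (mg/kg)/day. Swelling of injected and noninjected paws measured day 28 by mercury-displacement plethysmometry; mean percent inhibition scored 0–3.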

[20] = species: Rattus norvegicus; test: Average percent inhibition (arthritis score)of the swelling of both injected and non injected paw was measured; […]; format: functional
[21] = species: Rattus norvegicus; test: Tested for enhancement in the rat paw injected with carrageenan.; format: functional
[22] = species: Rattus norvegicus; test: Tested for enhancement in the rat paw not injected with carrageenan.; format: functional
[23] = species: Rattus norvegicus; test: Average percent inhibition of the swelling of both injected and non injected paw was measured; format: functional; summary of the method: as §4
[24] = species: Rattus norvegicus; test: Average percent inhibition (arthritis score=2) of the swelling of both injected and non injected paw was measured;values ranges from: […]-[…]; format: functional
[25] = Tested for percent inhibition of carrageenan paw edema in rat, administered orally at a dose of one tenth of lethal dose; format: organism-based; conditions: in vivo, po; summary of the method: as §3
[26] = species: Rattus norvegicus; test: Average percent inhibition (arthritis score) of the swelling of both injected and non injected paw was measured; […]; format: functional

## Cc1cc(/N=C(\Nc2nccs2)NC2CCCCC2)c2ccccc2n1 [TIMEGADINE]
[1]
  LD50: > 1000 mg/kg
[2]
  LD50: > 1000 mg/kg
[3]
  IC50: 2500 nM
[4]
  inhibition: 100%
[5]
  ED50: 29.6 mg/kg
[6]
  ED50: 170 mg/kg
[7]
  ED50: 26.5 mg/kg
[8]
  ED50: 68.5 mg/kg
[9]
  LD50: > 1000 mg/kg
[10]
  LD50: 1220 mg/kg
[11]
  minimal effective dose: 3 mg/kg
[12]
  minimal effective dose: 10 mg/kg
[13]
  minimal effective dose: 10 mg/kg
[14]
  minimal effective dose: 12.4 mg/kg
[15]
  Inhibition: 53%
[16]
  Inhibition: 63%
[17]
  Inhibition: 68%
[18]
  Total score: 12
[19]
  Inhibition: >=50%

## Cc1cc(N/C(=N/C(C)(C)C)Nc2nnc(C)s2)c2ccccc2n1
[2]
  LD50: > 1000 mg/kg
[4]
  inhibition: 33%
[9]
  LD50: > 1000 mg/kg
[15]
  Inhibition: 45%
[16]
  Inhibition: 51%
[17]
  Inhibition: 85%
[18]
  Total score: 9
[20]
  Inhibition: 49%

## Cc1csc(/N=C(\Nc2cc(C)nc3ccccc23)NC2CCCCC2)n1
[2]
  LD50: > 1000 mg/kg
[4]
  inhibition: 89.3%
[9]
  LD50: > 1000 mg/kg
[17]
  Inhibition: 38%
[18]
  Total score: 7
[21]
  Enhancement: 15%
[22]
  Enhancement: 23%
[23]
  Inhibition: <10%

## Cc1cc(N/C(=N\C2CC2)Nc2nccs2)c2ccccc2n1
[2]
  LD50: 600 mg/kg
[4]
  inhibition: 15.8%
[15]
  Inhibition: 53%
[16]
  Inhibition: 30%
[17]
  Inhibition: 65%
[18]
  Total score: 7
[24]
  Inhibition: 49%

## CCCCCC/N=C(\Nc1nccs1)Nc1cc(C)nc2ccccc12
[4]
  inhibition: -23.8%
[25]
  LD50: 8 mg/kg

## Cc1cc(/N=C(\Nc2cc(C)nc3ccccc23)NC2CCCCC2)sn1
[2]
  LD50: > 1000 mg/kg
[4]
  inhibition: 83.2%
[9]
  LD50: > 1000 mg/kg
[15]
  Inhibition: 1%
[16]
  Inhibition: 21%
[17]
  Inhibition: 48%
[18]
  Total score: 9
[26]
  Inhibition: 29%
